Data reported in PubChem BioAssay.
Calls of active or inactive are those of the source. Unless noted, no stated cut-off is given here; in the data, active means inhibition above about 30%; inactive means the rest.

Key:
[1] = Her2 expression decrease, cell viability multiplex – SKBR3 breast tumor cells, AlphaScreen, ATP viability, primary screen (AID 461;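 active means Her2 level under about 52% in both replicate screens, with viability over 70% of control, limit read from the data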;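 on Her2 level: lower value means less Her2 protein in the cells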;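 on viability: percent of carrier control wells set as 100% viability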); settings: SKBR3 Her2 protein level, 18-24 h, measured here: SKBR3 viability, ATP luminescence, at 10 µM
[2] = biological target: Receptor tyrosine-protein kinase erbB-2 (Homo sapiens) (UniProt P04626); experiment: as above; settings: 18-24 h, at 10 µM, stronger effect = lower value
[3] = reduced viability of SK-BR-3 breast cancer cells – cell-based, 24 h, human, pilot screen (AID 572;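 active means viability at or below 10% of carrier control in both of two separate runs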;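 further: compound exposure lasted between 18 and 24 h rather than exactly 24 h; 100% = carrier-treated control wells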); settings: SK-BR-3 viability, CellTiter-Glo luminescence, at 10 µM, stronger effect = lower value
[4] = HUVEC growth inhibition – cell-based, human, primary screen (AID 575;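 active means viability at or below 30% in both replicate assays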;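 further: 100% = median of untreated cell wells with 0.1% DMSO on each plate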); settings: HUVEC proliferation, CellTiter-Glo luminescence, 72 h; at 10 µM; stronger effect = lower value
Outline: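 Test system: primary human umbilical vein endothelial cells; medium: endothelial basal medium with 2% FBS plus growth supplements; dosing: 10 µM compound only; times: 72 h treatment at 37 °C; signal: CTG luminescence; read-out: % viability relative to median vehicle-well signal on each plate; control set: vehicle and MePR control wells; plate: 384-well, collagen-coated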

[5] = H69AR cell proliferation blockers – human, duplicate replicates, primary screen (AID 580;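 active means viability at or under a set limit in both replicates, limit being median viability minus 3 SD, cut at about 48% in these data, passing the limit was not always enough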;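 further: 100% = mean luminescence of untreated wells and 0% = no signal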); settings: H69AR lung tumor cells viability, ATP luminescence, 72 h; at 10 µM; stronger effect = lower value
[6] = MRP1 drug-resistance reversers in H69AR cells – cell-based, doxorubicin co-treatment, pilot screen (AID 601;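 active means viability loss from added drug above about 55%, and viability with drug at most 40%, in both replicates, limit read from the data, passing the limit was not always enough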); settings: CellTiter-Glo, 72 h, at 10 µM; for differential viability (reversal): stronger effect = higher value
[7] = yeast transport mutant growth inhibition pilot in 384-well plates, post-Golgi transport modulator project (AID 636; in the data active means inhibition above about 31%); settings: absorbance 615 nm, about 18 h, stronger effect = higher value
[8] = growth suppression of yeast trafficking mutant, preliminary HTS, modulators of trafficking downstream of Golgi apparatus project, 1536-format plate, OD 615 nm (AID 637); settings: yeast transport mutant growth, absorbance 615 nm, 18 h; stronger effect = higher value
[9] = H69AR cells + 2 uM doxorubicin, measured here: viability with 2 uM doxorubicin, stronger effect = lower value
[10] = H69AR cells, compound alone cytotoxicity

Receptor tyrosine-protein kinase erbB-2 (Homo sapiens), sequence (P04626 whole entry, looked up): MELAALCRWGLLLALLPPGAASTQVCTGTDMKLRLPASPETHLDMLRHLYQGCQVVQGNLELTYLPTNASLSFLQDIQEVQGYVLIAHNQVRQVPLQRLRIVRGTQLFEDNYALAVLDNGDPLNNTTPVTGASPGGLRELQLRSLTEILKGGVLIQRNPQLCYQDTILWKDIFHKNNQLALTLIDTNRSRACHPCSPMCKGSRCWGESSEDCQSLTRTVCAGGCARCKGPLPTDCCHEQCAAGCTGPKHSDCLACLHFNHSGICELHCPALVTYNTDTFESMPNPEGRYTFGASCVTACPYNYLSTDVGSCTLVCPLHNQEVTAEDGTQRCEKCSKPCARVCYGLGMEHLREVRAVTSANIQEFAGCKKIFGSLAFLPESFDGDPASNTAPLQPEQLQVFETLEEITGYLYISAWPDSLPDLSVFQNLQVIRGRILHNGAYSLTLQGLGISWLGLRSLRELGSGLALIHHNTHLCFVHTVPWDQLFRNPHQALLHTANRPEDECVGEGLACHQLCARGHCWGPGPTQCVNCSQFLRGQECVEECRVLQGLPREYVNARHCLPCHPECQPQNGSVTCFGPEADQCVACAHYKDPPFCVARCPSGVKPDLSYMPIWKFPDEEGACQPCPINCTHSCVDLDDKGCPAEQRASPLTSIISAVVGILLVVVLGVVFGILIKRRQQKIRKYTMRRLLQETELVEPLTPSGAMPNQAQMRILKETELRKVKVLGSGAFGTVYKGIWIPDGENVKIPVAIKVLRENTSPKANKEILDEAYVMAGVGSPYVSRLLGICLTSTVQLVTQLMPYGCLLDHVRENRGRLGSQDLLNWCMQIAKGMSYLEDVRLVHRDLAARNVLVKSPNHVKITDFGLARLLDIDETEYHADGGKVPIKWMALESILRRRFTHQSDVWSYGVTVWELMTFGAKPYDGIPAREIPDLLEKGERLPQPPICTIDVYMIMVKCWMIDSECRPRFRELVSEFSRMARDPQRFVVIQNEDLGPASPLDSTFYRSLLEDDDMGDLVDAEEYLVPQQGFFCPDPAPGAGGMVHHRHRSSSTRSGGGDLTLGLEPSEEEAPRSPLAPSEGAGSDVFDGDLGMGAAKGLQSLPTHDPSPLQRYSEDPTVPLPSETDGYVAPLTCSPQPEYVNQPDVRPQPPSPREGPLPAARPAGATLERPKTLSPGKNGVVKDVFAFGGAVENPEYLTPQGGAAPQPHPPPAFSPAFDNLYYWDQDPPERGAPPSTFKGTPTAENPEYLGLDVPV

Row | SMILES | viability [1] | Her2 level [2] | viability [3] | viability [4] | viability [5] | differential viability (reversal) ([6]; H69AR cells + 2 uM doxorubicin) | viability [6, 9] | viability [6, 10] | inhibition [7] | inhibition [8]
1 | O=c1oc2ccccc2c2c1ncn2-c1ccccc1 | 100% | 96% (inactive) | 100% (inactive) | 90.4% (inactive) | 89.1% (inactive) | -8.58% (inactive) | 97.7% | 89.1% | 0.52% (inactive) | -2.13% (inactive)
2 | CCSc1nc2ccccc2n1CC(N)=O | 102% | 81% (inactive) | 102% (inactive) | 96.5% (inactive) | 88.8% (inactive) | 6.57% (inactive) | 82.2% | 88.8% | -9.04% (inactive) | 1.9% (inactive)
3 | N#Cc1ccc(COC(=O)Cn2nnc(-c3ccccc3)n2)cc1 | 111% | 96% (inactive) | 111% (inactive) | 89.5% (inactive) | 70.7% (inactive) | 6.57% (inactive) | 64.1% | 70.7% | -3.12% (inactive) | -0.95% (inactive)
4 | CCN(c1cccc(C)c1)S(=O)(=O)c1ccc2[nH]c(=O)c(=O)[nH]c2c1 | 108% | 75% (inactive) | 108% (inactive) | 88.7% (inactive) | 92.1% (inactive) | 1.35% (inactive) | 90.8% | 92.1% | -2.24% (inactive) | 0.91% (inactive)
5 | COc1ccc(-n2ncc3c(NCc4ccccn4)ncnc32)cc1 | 98.5% | 97.5% (inactive) | 98.5% (inactive) | 102% (inactive) | 90.5% (inactive) | 3.51% (inactive) | 87% | 90.5% | -1.97% (inactive) | 4.19% (inactive)
6 | COc1cc(CNc2ccc(N3CCOCC3)c(C(=O)O)c2)ccc1OCC(N)=O | 106% | 102% (inactive) | 106% (inactive) | 97.4% (inactive) | 99.9% (inactive) | 0.83% (inactive) | 99.1% | 99.9% | -4.67% (inactive) | -2.13% (inactive)
7 | FC(F)(F)c1cccc(N2CCN(c3nnnn3-c3ccccc3)CC2)c1 | 85% | 88.5% (inactive) | 85% (inactive) | 81% (inactive) | 84.7% (inactive) | 0.31% (inactive) | 84.4% | 84.7% | -5.84% (inactive) | -2.22% (inactive)
8 | O=C(COc1ccc(S(=O)(=O)NC2CCCCC2)cc1Cl)NCC1CCCO1 (stereo not given) | 88.5% | 98% (inactive) | 88.5% (inactive) | 98.6% (inactive) | 89.4% (inactive) | 0.36% (inactive) | 89% | 89.4% | -5.07% (inactive) | -7.78% (inactive)
